20 compounds from ChEMBL document CHEMBL2417418, “Synthesis and evaluation of novel 3-(3,5-dimethylbenzyl)uracil analogs as potential anti-HIV-1 agents” (Bioorg Med Chem, 2013) can be followed below.

A short description of data set [1]: Selectivity index, ratio of CC50 for human MT4 cells to EC50 for HIV1 3B. Type of data set: toxicity, cell-based. The settings on record: read-out: Ratio CC50/EC50. The procedure, abridged:
(§1)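 SI computed as CC50/EC50. Both values come from parallel MTT readings after 4 days at 37 °C. CC50 is from mock-infected MT-4 cells; EC50 is from MT-4 cells infected with HIV-1 IIIB at MOI 0.1, as 50% protection from cytopathogenicity.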

A short description of data set [2]: Cytotoxicity against human MT4 cells after 4 days by MTT assay. Type of data set: cell-based. In short, it runs like this:
(§2)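 Mock-infected MT-4 cells (1 ×10^5 cells/mL, RPMI 1640 + 10% heat-inactivated FBS) cultured with various compound concentrations in parallel with the antiviral assay, 4 days at 37 °C, 5% CO2. Viability read by MTT. CC50 is the concentration cutting uninfected-cell viability by 50%.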
For orientation: Tetrazolium assays rely on reduction of a dye to a coloured formazan, in cell work by metabolically active cells.

Data set [3] deals with Human immunodeficiency virus 1. The data set is described as follows: Antiviral activity against HIV1 3B infected in human MT4 cells assessed as protection against viral-induced cytopathogenicity after 4 days by MTT assay. It counts as functional, organism-based. The settings on record: Human immunodeficiency virus 1, 3B, MT4, 96 h. (In general: Protection from cytopathic effect is a common read-out in antiviral testing.)

Data set [4] is described as follows: Selectivity index, ratio of CC50 for human MT4 cells to EC50 for HIV1. Type of data set: toxicity, cell-based. Particulars: read-out: Ratio CC50/EC50. The procedure, abridged: as §1
Data set [5] in a line: Cytotoxicity against human MT4 cells. It counts as cell-based. In short, it runs like this: as §2
The subject of data set [6] is Human immunodeficiency virus 1. The data set is described as follows: Antiviral activity against HIV1 infected in human MT4 cells. Type of data set: functional, organism-based. The settings on record: Human immunodeficiency virus 1, MT4.

With `Cc1cc(C)cc(Cn2c(=O)cc(N)n(Cc3ccccn3)c2=O)c1`, the selectivity ratio in data set [1] is greater than 443. The CC50 (as a rule, the concentration that lowers cell viability or growth by half) at 96 h in data set [2] was greater than 100 µM. The EC50 (commonly the concentration giving half of the maximal effect) in data set [3] was 0.23 µM.

On to `Cc1cc(C)cc(Cn2c(=O)cc(N)n(Cc3ccncc3)c2=O)c1`, for which, in data set [1], the selectivity ratio was greater than 2860. The compound also yielded a CC50 at 96 h in data set [2] greater than 100 µM. The EC50 in data set [3] was determined as 0.03 µM.

On to `Cc1cc(C)cc(Cn2c(=O)cc(N=[N+]=[N-])n(Cc3ccccc3)c2=O)c1`, for which, in data set [4], the selectivity ratio was 685. In data set [5], it took 45.9 µM to reach half-maximal cytotoxicity (CC50). For the same compound, the response in data set [6] was half-maximal at 0.067 µM (EC50).

Take `Cc1cc(C)cc(Cn2c(=O)cc(N)n(Cc3ccccc3)c2=O)c1`: the selectivity ratio in data set [4] is 661. The same compound registered a CC50 in data set [5] of 45.6 µM. This compound yielded an EC50 in data set [6] of 0.069 µM.

In data set [2], `CC(=O)Nc1cc(=O)n(Cc2cc(C)cc(C)c2)c(=O)n1Cc1ccccc1` registered a CC50 at 96 h greater than 100 µM. Also, the EC50 in data set [3] is greater than 100 µM.

`CNc1cc(=O)n(Cc2cc(C)cc(C)c2)c(=O)n1Cc1ccccc1`: the selectivity ratio in data set [1] worked out at 9. Moreover, it took 65 µM to reach half-maximal cytotoxicity in data set [2] (CC50 at 96 h). The EC50 in data set [3] is 7 µM.

As for `Cc1cc(C)cc(Cn2c(=O)cc(N(C)C)n(Cc3ccccc3)c2=O)c1`, it took 48 µM to reach half-maximal cytotoxicity in data set [2] (CC50 at 96 h). Besides, in data set [3], the EC50 is greater than 48 µM.

`Cc1cc(C)cc(Cn2c(=O)cc(N3CCCC3)n(Cc3ccccc3)c2=O)c1` showed a CC50 at 96 h in data set [2] of 31 µM. The EC50 in data set [3] is greater than 31 µM.

Compound `Cc1cc(C)cc(Cn2c(=O)cc(N3CCCCC3)n(Cc3ccccc3)c2=O)c1` yielded a CC50 at 96 h in data set [2] of 47 µM. Moreover, the EC50 in data set [3] was greater than 47 µM.

`Cc1cc(C)cc(Cn2c(=O)cc(N3CCNCC3)n(Cc3ccccc3)c2=O)c1`: the CC50 at 96 h in data set [2] came to 16 µM. In addition, the EC50 in data set [3] was greater than 16 µM.

Turning to `Cc1cc(C)cc(Cn2c(=O)cc(N3CCOCC3)n(Cc3ccccc3)c2=O)c1`, in data set [2], the CC50 at 96 h was greater than 100 µM. Also, the EC50 in data set [3] was greater than 100 µM.

Take `Cc1cc(C)cc(Cn2c(=O)cc(NC3CC3)n(Cc3ccccc3)c2=O)c1`: in data set [2], the 50% cytotoxic concentration (CC50) at 96 h is greater than 100 µM. The EC50 in data set [3] is greater than 100 µM.

With `Cc1cc(C)cc(Cn2c(=O)cc(NC3CCCCC3)n(Cc3ccccc3)c2=O)c1`, in data set [2], the CC50 at 96 h is 74 µM. The EC50 in data set [3] was greater than 74 µM.

In turn, `Cc1cc(C)cc(Cn2c(=O)cc(NCc3ccccc3)n(Cc3ccccc3)c2=O)c1` displayed a CC50 at 96 h in data set [2] greater than 100 µM. The EC50 in data set [3] was greater than 100 µM.

Compound `Cc1cc(C)cc(Cn2c(=O)cc(N=[N+]=[N-])n(CC#N)c2=O)c1` gave a CC50 at 96 h in data set [2] of 60 µM. Besides, the EC50 in data set [3] worked out at 3.5 µM.

`Cc1cc(C)cc(Cn2c(=O)cc(N=[N+]=[N-])n(Cc3ccccn3)c2=O)c1`: the selectivity ratio in data set [1] is greater than 457. In data set [2], this compound came in with a CC50 at 96 h greater than 100 µM. In data set [3], the EC50 was 0.22 µM.

In the case of `Cc1cc(C)cc(Cn2c(=O)cc(N=[N+]=[N-])n(Cc3ccncc3)c2=O)c1`, the selectivity ratio in data set [1] is 1160. This compound displayed a CC50 at 96 h in data set [2] of 59 µM. Further, the EC50 in data set [3] came to 0.05 µM.

For the compound `Cc1cc(C)cc(Cn2c(=O)cc(N)n(CC#N)c2=O)c1`, the CC50 at 96 h in data set [2] was greater than 100 µM. Besides, the EC50 in data set [3] was greater than 100 µM.

Take `Cc1ccnc2c1NC(=O)c1cccnc1N2C1CC1` [NEVIRAPINE]: the selectivity ratio in data set [4] is greater than 1640.

In the case of `Cc1cn([C@H]2C[C@H](N=[N+]=[N-])[C@@H](CO)O2)c(=O)[nH]c1=O` [ZIDOVUDINE], the selectivity ratio in data set [1] is greater than 2770. The half-maximal cytotoxic concentration (CC50) at 96 h in data set [2] was greater than 100 µM. Also, the EC50 in data set [3] came out at 0.04 µM.
